Blank lines part the entries; values can stand above or below the compound they belong to.
Columns and labels:
Format in all cases: ADME, organism-based, Macaca mulatta
[1] = Drug level in normal rhesus monkey cerebellum assessed as standard uptake value at 81.2 MBq, iv after 8 mins by microPET; settings: in vivo
How it was run: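 One normal rhesus monkey, each tracer given iv via the vena saphena (81.2, 96.3 or 109.4 MBq), with 1 day between tracer injections. Dynamic brain μPET over 180 min used frames of 5 × 60 s, 5 × 120 s, 9 × 300 s and 12 × 600 s. Images were reconstructed by filtered back projection with a RAMP filter. Regional time-activity curves were expressed as SUV.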

[2] = Drug level in normal rhesus monkey thalamus assessed as standard uptake value at 96.3 MBq, iv after 115 mins by microPET; settings: in vivo
[3] = Drug level in normal rhesus monkey frontal cortex assessed as standard uptake value at 96.3 MBq, iv after 14 mins by microPET; settings: in vivo
[4] = Drug level in normal rhesus monkey frontal cortex assessed as standard uptake value at 109.4 MBq, iv after 117 mins by microPET; settings: in vivo, 1.95 h
[5] = Drug level in normal rhesus monkey frontal cortex assessed as standard uptake value at 152.9 MBq, iv after 12 mins by microPET; settings: in vivo, 0.2 h
How it was run: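 Single normal rhesus monkey; tracer given iv via the vena saphena, 1 day apart from the other tracer injections. Dynamic μPET ran 90 min (5×60 s, 5×120 s, 9×300 s, 3×600 s). Images were reconstructed by filtered back projection with a RAMP filter. Regional time-activity curves were expressed as SUV.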

- SUV [1]: 2.781
SMILES: CNc1ccc2nc(-c3ccc([18F])cc3)sc2c1

- SUV [2]: 2.14
- SUV [3]: 2.19
SMILES: CN(C)c1ccc2nc(-c3ccc([18F])cc3)sc2c1

- SUV [4]: 4.28
SMILES: Nc1ccc2nc(-c3ccc([18F])cc3)sc2c1

- SUV [5]: 2.027
SMILES: [11CH3]Nc1ccc(-c2nc3ccc(O)cc3s2)cc1 [PITTSBURGH COMPOUND B]
